The results in this text go back to ChEMBL document CHEMBL3120088, “Discovery of selective small molecule type III phosphatidylinositol 4-kinase alpha (PI4KIIIα) inhibitors as anti hepatitis C (HCV) agents” (J Med Chem, 2014).

Activity calls are given as the source filed them.

A short description of data set [1]: Inhibition of PI3Kalpha (1 to 1068)/6xHis-tagged p85 (1 to 724) (unknown origin) using diC8-PIP2 as substrate preincubated for 30 mins followed by substrate addition measured after 45 to 60 mins. Details: species or system Homo sapiens.
Data set [2] concerns Mus musculus. As to the kind of experiment: Toxicity in mouse assessed as pathological changes in stomach at 40 mg/kg/day. To be noted: in vivo. Type of data set: organism-based. Summed up:
(§1)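 Mouse repeat-dose toxicity study: 40 mg/kg/day given daily for 14 days. Endpoints were morbidity, mortality, test-article-related changes in stomach, thymus and spleen, and clinical pathology parameters.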

Data set [3] has as its system Rattus norvegicus. Kind of data set: Half life in Sprague-Dawley rat at 1 mg/kg, iv. Conditions: in vivo. Details: dose 1 mg/kg, route intravenous. In kind it is ADME, organism-based. Summed up: (§2)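 Rats were given a single dose of compound formulated in DMSO/cyclodextrin, either intravenously at 1 mg/kg or orally at 5 mg/kg. Each parameter comes from the matching route arm. Dose-normalized AUC is expressed as h kg ng mL⁻¹ mg⁻¹.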

Data set [4] relates to Rattus norvegicus. Kind of data set: Dose normalized AUC in Sprague-Dawley rat at 5 mg/kg, po. To be noted: in vivo. Details: dose 5 mg/kg, route oral. Type of data set: ADME, organism-based. In short, it runs like this: as §2
Data set [5] relates to Rattus norvegicus. As to the kind of experiment: (§3) Tmax in Sprague-Dawley rat at 5 mg/kg, po. In kind it is ADME, organism-based. Details: dose 5 mg/kg, route oral. Conditions: in vivo. Summed up:
as §2

For data set [6], the system named is Mus musculus. As to the kind of experiment: Toxicity in mouse assessed as pathological changes in spleen at 40 mg/kg/day. To be noted: in vivo. In kind it is organism-based. Summed up: as §1
A short description of data set [7]: Inhibition of PI3Kbeta (1 to 1070)/6xHis-tagged p85 (1 to 724) (unknown origin) using diC8-PIP2 as substrate preincubated for 30 mins followed by substrate addition measured after 45 to 60 mins. Set-up: species or system Homo sapiens.
For data set [8], the target named is T1, Phosphatidylinositol 4-kinase alpha (Homo sapiens, UniProt P42356). As to the kind of experiment: Inhibition of GST-tagged PI4K-alpha (1 to 2044) (unknown origin) using D-myo-phosphatidylinositol as substrate preincubated for 30 mins followed by substrate addition measured after 180 mins by luminescence assay.
Target sequence in this assay (P42356 whole entry): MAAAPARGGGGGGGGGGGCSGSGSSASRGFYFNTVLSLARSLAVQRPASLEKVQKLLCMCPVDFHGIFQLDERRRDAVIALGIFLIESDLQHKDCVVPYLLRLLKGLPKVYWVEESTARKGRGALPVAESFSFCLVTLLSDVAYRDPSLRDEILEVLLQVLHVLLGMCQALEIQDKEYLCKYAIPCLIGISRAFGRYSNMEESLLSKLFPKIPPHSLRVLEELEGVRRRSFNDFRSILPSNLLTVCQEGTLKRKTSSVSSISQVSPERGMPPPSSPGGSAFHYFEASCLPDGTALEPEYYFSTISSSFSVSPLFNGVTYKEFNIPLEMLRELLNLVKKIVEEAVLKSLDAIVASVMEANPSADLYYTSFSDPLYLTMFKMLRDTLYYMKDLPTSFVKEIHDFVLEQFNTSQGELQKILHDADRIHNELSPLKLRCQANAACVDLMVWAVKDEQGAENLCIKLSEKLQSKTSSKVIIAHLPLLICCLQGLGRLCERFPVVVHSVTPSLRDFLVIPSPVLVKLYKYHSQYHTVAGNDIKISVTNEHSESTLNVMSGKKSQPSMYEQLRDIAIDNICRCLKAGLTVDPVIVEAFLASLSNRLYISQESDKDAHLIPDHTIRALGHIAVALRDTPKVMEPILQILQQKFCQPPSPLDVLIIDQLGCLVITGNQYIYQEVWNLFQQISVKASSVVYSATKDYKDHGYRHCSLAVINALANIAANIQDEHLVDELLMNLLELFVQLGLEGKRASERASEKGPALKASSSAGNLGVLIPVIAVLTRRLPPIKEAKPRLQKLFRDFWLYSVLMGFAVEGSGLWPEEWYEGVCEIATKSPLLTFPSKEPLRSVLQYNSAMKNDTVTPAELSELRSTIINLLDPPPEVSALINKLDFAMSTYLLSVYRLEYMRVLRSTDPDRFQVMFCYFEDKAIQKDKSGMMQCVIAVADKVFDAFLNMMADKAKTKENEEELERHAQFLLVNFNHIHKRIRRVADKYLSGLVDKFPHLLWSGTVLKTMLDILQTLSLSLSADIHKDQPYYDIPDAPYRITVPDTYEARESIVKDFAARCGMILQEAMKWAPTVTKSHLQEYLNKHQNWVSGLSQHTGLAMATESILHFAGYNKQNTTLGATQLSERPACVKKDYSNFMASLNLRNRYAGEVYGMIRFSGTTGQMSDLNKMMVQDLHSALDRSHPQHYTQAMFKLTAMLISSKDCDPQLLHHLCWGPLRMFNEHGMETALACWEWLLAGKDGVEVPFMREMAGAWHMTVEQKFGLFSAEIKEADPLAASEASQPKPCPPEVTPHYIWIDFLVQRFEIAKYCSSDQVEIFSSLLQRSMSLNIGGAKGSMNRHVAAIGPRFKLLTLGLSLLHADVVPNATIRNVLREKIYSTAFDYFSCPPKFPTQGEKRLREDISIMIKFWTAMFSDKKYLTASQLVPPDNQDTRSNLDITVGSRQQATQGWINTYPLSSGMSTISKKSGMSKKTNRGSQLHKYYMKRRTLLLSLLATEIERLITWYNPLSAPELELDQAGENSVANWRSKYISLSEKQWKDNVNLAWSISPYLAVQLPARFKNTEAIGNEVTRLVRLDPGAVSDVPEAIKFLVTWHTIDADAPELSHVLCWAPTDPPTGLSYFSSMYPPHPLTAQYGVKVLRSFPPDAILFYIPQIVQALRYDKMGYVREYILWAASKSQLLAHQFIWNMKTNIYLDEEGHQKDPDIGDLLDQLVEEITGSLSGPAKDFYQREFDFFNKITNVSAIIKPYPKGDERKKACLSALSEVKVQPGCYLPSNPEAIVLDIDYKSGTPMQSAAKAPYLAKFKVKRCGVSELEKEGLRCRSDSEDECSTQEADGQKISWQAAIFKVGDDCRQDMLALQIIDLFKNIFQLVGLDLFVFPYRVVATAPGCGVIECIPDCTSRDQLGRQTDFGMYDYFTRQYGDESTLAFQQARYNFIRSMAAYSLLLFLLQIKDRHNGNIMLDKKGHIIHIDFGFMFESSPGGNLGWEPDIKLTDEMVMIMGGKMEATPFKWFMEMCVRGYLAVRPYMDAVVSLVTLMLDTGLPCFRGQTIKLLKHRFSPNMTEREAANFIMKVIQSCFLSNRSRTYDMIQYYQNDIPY
For data set [9], the system named is Rattus norvegicus. Kind of data set: (§4) Half life in Sprague-Dawley rat at 5 mg/kg, po. In kind it is ADME, organism-based. To be noted: in vivo. Set-up: dose 5 mg/kg, route oral. Summed up:
as §2

For data set [10], the system named is Rattus norvegicus. As to the kind of experiment: (§5) Volume of distribution at steady state in Sprague-Dawley rat at 1 mg/kg, iv. Type of data set: ADME, organism-based. Set-up: dose 1 mg/kg, route intravenous. Conditions: in vivo. Summed up:
as §2

For data set [11], the system named is Rattus norvegicus. As to the kind of experiment: Dose normalized AUC in Sprague-Dawley rat at 1 mg/kg, iv. Type of data set: ADME, organism-based. Details: dose 1 mg/kg, route intravenous. To be noted: in vivo. In short, it runs like this:
as §2

In data set [12] the test system is Mus musculus. Kind of data set: Toxicity in mouse assessed as mortality at 40 mg/kg/day. Type of data set: organism-based. To be noted: in vivo. In short, it runs like this: as §1
Data set [13] is described as follows: Inhibition of 6xHis-tagged PI4K-beta (13 to 828) 316 to 330 deletion mutant (unknown origin) using D-myo-phosphatidylinositol as substrate preincubated for 30 mins followed by substrate addition measured after 180 mins by luminescence assay. Set-up: species or system Homo sapiens.
Data set [14] in a line: Toxicity in mouse after 14 days. To be noted: in vivo. In kind it is organism-based. Summed up:
as §1

Data set [15] relates to Hepatitis C virus. As to the kind of experiment: Antiviral activity against Hepatitis C virus genotype 2a expressed in human Huh-7 Lunet cells after 48 hrs by luciferase reporter gene assay. In kind it is functional, organism-based, Hepacivirus hominis. Conditions: for pIC50: huh-7.
The subject of data set [16] is Mus musculus. Kind of data set: Toxicity in mouse assessed as pathological changes in thymus at 40 mg/kg/day. Type of data set: organism-based. Conditions: in vivo. In short, it runs like this:
as §1

Data set [17] relates to Hepatitis C virus. As to the kind of experiment: Antiviral activity against Hepatitis C virus genotype 1a expressed in ET cells after 48 hrs by luciferase reporter gene assay. In kind it is functional, organism-based, Hepacivirus hominis, subtype 1a. Conditions: for pIC50: et.
Data set [18] can be described thus: Inhibition of PI3Kdelta (1 to 1044)/6xHis-tagged p85 (1 to 724) (unknown origin) using diC8-PIP2 as substrate preincubated for 30 mins followed by substrate addition measured after 45 to 60 mins. Set-up: species or system Homo sapiens.
For data set [19], the system named is Hepatitis C virus. Kind of data set: Antiviral activity against Hepatitis C virus genotype 1b expressed in ET cells after 48 hrs by luciferase reporter gene assay. In kind it is functional, organism-based, Hepacivirus hominis. To be noted: for pIC50: et. For orientation: Reporter assays use an easily measured gene product as a stand-in for the process of interest.

Data set [20] relates to Mus musculus. As to the kind of experiment: Toxicity in mouse assessed as morbidity at 40 mg/kg/day. In kind it is organism-based. To be noted: in vivo. In short, it runs like this:
as §1

Data set [21] concerns the target Phosphatidylinositol 4,5-bisphosphate 3-kinase catalytic subunit gamma isoform (Homo sapiens, UniProt P48736).
For data set [22], the system named is Rattus norvegicus. Kind of data set: (§6) Oral bioavailability in Sprague-Dawley rat at 5 mg/kg. Type of data set: ADME, organism-based. Conditions: in vivo. Summed up: as §2
For data set [23], the system named is Rattus norvegicus. As to the kind of experiment: (§7) Cmax in Sprague-Dawley rat at 5 mg/kg, po. In kind it is ADME, organism-based. Set-up: dose 5 mg/kg, route oral. Conditions: in vivo. Summed up: as §2
A short description of data set [24]: as §3. Conditions: Sprague-Dawley, in vivo. Details: dose 5 mg/kg, route oral. Type of data set: ADME, organism-based. In short, it runs like this:
as §2

The nature of data set [25]: as §4. Type of data set: ADME, organism-based. Set-up: dose 5 mg/kg, route oral. Conditions: Sprague-Dawley, in vivo. Summed up: as §2
Data set [26] can be described thus: AUC in Sprague-Dawley rat at 5 mg/kg, po. In kind it is ADME, organism-based. Set-up: dose 5 mg/kg, route oral. Conditions: plasma. In short, it runs like this:
as §2

Data set [27] can be described thus: as §6. In kind it is ADME, organism-based. To be noted: Sprague-Dawley, in vivo. Summed up:
as §2

Data set [28] can be described thus: as §7. Type of data set: ADME, organism-based. Details: dose 5 mg/kg, route oral. To be noted: Sprague-Dawley, in vivo. In short, it runs like this: as §2
Data set [29] concerns the target T1, Phosphatidylinositol 4-kinase alpha. As to the kind of experiment: Competitive inhibition of GST-tagged PI4K-alpha (1 to 2044) (unknown origin) in presence of ATP.
Data set [30] in a line: Clearance in Sprague-Dawley rat at 1 mg/kg, iv. In kind it is ADME, organism-based. Set-up: dose 1 mg/kg, route intravenous. Conditions: in vivo. In short, it runs like this:
as §2

A short description of data set [31]: Thermodynamic stability of the compound in DMSO assessed as interconversion at 80 degC after 6 days. Type of data set: physicochemical. Conditions: 144 h.
Data set [32] in a line: as §5. Details: dose 1 mg/kg, route intravenous. Type of data set: ADME, organism-based. To be noted: Sprague-Dawley, in vivo, read-out: Vdss. Summed up: as §2
Data set [33] in a line: Thermodynamic stability of the compound in DMSO assessed as decomposition at 80 degC after 6 days. In kind it is physicochemical. Conditions: 144 h.
Setting [34] is: Hepatitis C virus, genotype 1b, ET, 48 h.

Chain of Phosphatidylinositol 4,5-bisphosphate 3-kinase catalytic subunit gamma isoform (P48736 whole entry, canonical isoform): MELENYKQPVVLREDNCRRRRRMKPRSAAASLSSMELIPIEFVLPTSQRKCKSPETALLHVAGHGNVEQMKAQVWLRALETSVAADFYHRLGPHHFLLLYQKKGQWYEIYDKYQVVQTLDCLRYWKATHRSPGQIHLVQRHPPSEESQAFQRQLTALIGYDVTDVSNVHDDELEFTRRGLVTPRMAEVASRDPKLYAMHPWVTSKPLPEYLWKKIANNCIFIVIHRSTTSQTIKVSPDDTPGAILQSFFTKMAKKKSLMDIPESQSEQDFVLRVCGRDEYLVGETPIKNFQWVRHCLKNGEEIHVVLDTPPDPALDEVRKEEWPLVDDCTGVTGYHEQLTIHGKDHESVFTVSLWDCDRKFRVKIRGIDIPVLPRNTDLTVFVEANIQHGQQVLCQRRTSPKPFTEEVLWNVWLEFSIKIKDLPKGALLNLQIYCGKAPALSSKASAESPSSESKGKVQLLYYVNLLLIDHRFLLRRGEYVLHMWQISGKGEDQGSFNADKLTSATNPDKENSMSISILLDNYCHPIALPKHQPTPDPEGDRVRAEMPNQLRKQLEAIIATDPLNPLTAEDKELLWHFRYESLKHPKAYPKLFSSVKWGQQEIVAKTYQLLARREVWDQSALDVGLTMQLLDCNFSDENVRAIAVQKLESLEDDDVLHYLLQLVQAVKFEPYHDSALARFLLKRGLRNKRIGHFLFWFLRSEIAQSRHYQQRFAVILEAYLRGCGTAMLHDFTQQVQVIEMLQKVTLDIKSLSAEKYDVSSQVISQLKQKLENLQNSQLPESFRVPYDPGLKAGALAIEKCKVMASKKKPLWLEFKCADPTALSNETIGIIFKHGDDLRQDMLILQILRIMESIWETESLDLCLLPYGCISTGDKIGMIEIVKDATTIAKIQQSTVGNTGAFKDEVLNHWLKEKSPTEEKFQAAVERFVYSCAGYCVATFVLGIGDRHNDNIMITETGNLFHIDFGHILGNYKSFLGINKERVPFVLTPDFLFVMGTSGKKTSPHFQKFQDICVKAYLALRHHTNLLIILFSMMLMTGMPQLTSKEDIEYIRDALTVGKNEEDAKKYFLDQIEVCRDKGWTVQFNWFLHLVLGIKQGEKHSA

On to `COc1ncc(-c2ccc3nc(N)n(-c4ccccc4C(F)(F)F)c(=O)c3c2)cc1S(=O)(=O)Nc1ccc(F)cc1F` (atropisomer aS), for which the pIC50 in [1] is 5.6; in [7], 5.1; in [13], 6; with Hepatitis C virus [15], 7.9; in the data set on Hepatitis C virus [17], 7.9; in data set [18], 5.6. The same compound returned a pIC50 in the data set with Hepatitis C virus [19] of 8.6. Further, the Activity result in the data set on Mus musculus [2], with Mus musculus [6], with Mus musculus [12], in the data set with Mus musculus [16] and in the data set with Mus musculus [20] was “Toxic” throughout. In addition, the results for the t1/2 with Rattus norvegicus [3] and with Rattus norvegicus [9] were 1.3 h and 4 h, respectively. Besides, the AUC/dose in the data set on Rattus norvegicus [4] amounted to 3626 kg·ng·h/mL/mg; in the data set with Rattus norvegicus [11], 3695 kg·ng·h/mL/mg. Moreover, the Tmax in the data set on Rattus norvegicus [5] was found to be 4.25 h. Moreover, the IC50 in data set [8] was 5.01 nM; in data set [21], 2510 nM. In the data set with Rattus norvegicus [10], this compound displayed a Vdss of 0.34 L/kg. In addition, the MTD at 336 h in data set [14] was 50 mg/kg. The F in the data set with Rattus norvegicus [22] is 98%. The Cmax with Rattus norvegicus [23] stood at 1556 ng/mL.
Turning to `COc1ncc(-c2ccc3nc(N)n(-c4ccccc4)c(=O)c3c2)cc1NS(=O)(=O)c1ccc(F)cc1F`, the pIC50 in data set [1] came to 8.2; in [7], 7; in data set [13], 7.2; in [18], 8.2. Moreover, the Tmax in data set [24] stood at 6 h. For the same compound, the IC50 in data set [8] is 1.58 nM; in the data set on Hepatitis C virus [19] (setting [34]), 0.501 nM; in data set [21], 3.98 nM. Further, in [25], the half-life is 6.7 h. The compound also had an AUC in data set [26] of 60200 ng·h/mL. Besides, the bioavailability in data set [27] turned out to be 60%. In [28], this compound showed a Cmax of 3580 ng/mL.
Turning to `COc1ncc(-c2ccc3nc(N)c(-c4ccc(N5CCOCC5)cc4)cc3c2)cc1NS(=O)(=O)c1ccc(F)cc1F`, the inhibition entry in data set [29] was “Active”. The pIC50 was determined as 5.6 in [1], 5 in [7], 5.5 in data set [13] and 6.2 in data set [18]. For the same compound, the Tmax in [24] was 0.67 h. Besides, the IC50 was 39.8 nM in data set [8] and 631 nM in [21]. The compound further gave a half-life in data set [25] of 2.39 h. The EC50 was 20 nM with Hepatitis C virus [15] (Hepatitis C virus, genotype 2a, Huh-7, 48 h); 31.6 nM in the data set with Hepatitis C virus [17] (Hepatitis C virus, subtype 1a, ET, 48 h); 3.98 nM with Hepatitis C virus [19] (setting [34]). In data set [26], the AUC amounted to 5000 ng·h/mL. In addition, the bioavailability in data set [27] stood at 38%. In addition, in [28], the Cmax was found to be 1390 ng/mL.
`COc1ncc(-c2ccc3nc(N)n(-c4ccccc4C(F)(F)F)c(=O)c3c2)cc1S(=O)(=O)Nc1ccc(F)cc1F` (atropisomer aR) returned a clearance in data set [30] of 2.5 mL/min/kg. The pIC50 in data set [1] is on record as 5.5; in [7], 4.8; in data set [13], 5.3; in the data set with Hepatitis C virus [15] it was 7.1; with Hepatitis C virus [17], 6.9; in data set [18] it was 5. For the same compound, in the data set on Hepatitis C virus [19], the pIC50 is recorded as 7.8. This compound gave a t1/2 with Rattus norvegicus [3] of 3.5 h. For the same compound, the AUC/dose with Rattus norvegicus [4] was found to be 9985 kg·ng·h/mL/mg; in the data set on Rattus norvegicus [11] it was 7113 kg·ng·h/mL/mg. Further, in [24], the Tmax was 3 h. Besides, the IC50 was 126 nM in data set [8] and 3160 nM in data set [21]. Also, the Stability entry in data set [31] and in [33] was “Stable” in each case. Besides, in [25], the half-life is 2.7 h. Besides, the Vd in data set [32] worked out at 0.55 L/kg. This compound also registered a bioavailability in data set [27] above 100%. In the data set on Rattus norvegicus [23], this compound displayed a Cmax of 4429 ng/mL.

As usually defined, the pIC50 is the IC50 on a negative log10 scale, so that one unit is a factor of ten. Lower therefore signals a high IC50. Usually Tmax stands for the time at which the peak concentration occurs. Broadly, the IC50 is the concentration that gives 50% inhibition. Broadly, the Vdss is a proportionality between amount in the body and measured concentration, not a real space. A lower Vdss goes with confinement near the circulation. By Cmax is commonly meant the maximum level reached in the sampled fluid or tissue. A word on the half-life: it is the time needed for the level to fall by half in the phase considered. Lower therefore signals fast loss. The term AUC denotes concentration integrated over time. A lower AUC goes with low exposure. As usually defined, the bioavailability is dose-corrected exposure relative to a reference, in per cent. Usually EC50 stands for the concentration needed to bring the measured effect to its halfway point. High values mean a need for much substance, low ones an effect from little substance. The clearance is the rate of elimination divided by the concentration. The low end stands for a low capacity for elimination, the high end for a high capacity for elimination.
